Experimental data gathered from unrelated publications.
Protocols differ between the studies behind these lines.
Organism: Plasmodium falciparum
Observed: parasite growth
Technique: SYBR Green

CCCCCCNC[C@@H](O)c1cc(Cl)cc2c1-c1ccc(Cl)cc1C2 has an IC50 of 6.5 nM (W2; 48 h; drug-resistant strain, blood stage).
CCN(CC)CCCC(C)Nc1ccnc2cc(Cl)ccc12 (centres unmarked) has an IC50 of 75 nM (DD2; 96 h; drug-resistant strain, blood stage).
The IC50 of Cn1cc2c3c1C(=O)C(N)=CC3=NCC2 is reported as 5770 nM (W2; blood stage).
The EC50 of CC(C)C[C@H](NC(=O)[C@H](Cc1ccccc1)NC(=O)c1cnccn1)B(O)O is reported as 41 nM (DD2; blood stage).
The IC50 of O=C1C=C2NCCc3c[nH]c(c32)C1=O is reported as 29600 nM (3D7; blood stage).
O[C@H](CN[C@@H](COCC1CC1)Cc1ccccc1)c1cc(Cl)cc2c1-c1ccc(Cl)cc1C2 has an IC50 of 5.4 nM (W2; 48 h; drug-resistant strain, blood stage).
COCC(=O)N1CCC[C@H](C(=O)NCc2nc(-c3ccc(C#N)cc3)cs2)C1 gave an EC50 of 18 nM (DD2; blood stage).
For CCN(CC)CCCC(C)Nc1ccnc2cc(Cl)ccc12 (centres unmarked), the IC50 was 848 nM (DD2; drug-resistant strain, blood stage).
With COCC(=O)N1CCC[C@H](C(=O)NCc2nc(-c3ccccc3)cs2)C1 the EC50 was 69 nM (DD2; blood stage).
With C[N+]1=C2C=C(N)C(=O)c3[nH]cc(c32)CC1 the IC50 was 196 nM (3D7; blood stage).
COc1ccccc1C(=O)/C=C/c1cn(Cc2cn(-c3ccnc4cc(Cl)ccc34)nn2)c2ccccc12 gave an inhibition of > 50% (3D7; 10 µM; blood stage).
For O[C@@H](CNCCN1CCN(C(c2ccccc2)c2ccccc2)CC1)c1cc(Cl)cc2c1-c1ccc(Cl)cc1C2, the IC50 was 13 nM (W2; 48 h; drug-resistant strain, blood stage).
O=Cc1cn(Cc2cn(-c3ccnc4cc(Cl)ccc34)nn2)c2ccccc12 has an inhibition of -4.99% (3D7; 5 µM; blood stage).
With CCOCC(=O)N1CCC[C@H](C(=O)NCc2nc(-c3ccc(C#N)cc3)cs2)C1 the EC50 was 6.2 nM (DD2; blood stage).
For O[C@H](CN1CCN(C(c2ccccc2)c2ccccc2)CC1)c1cc(Cl)cc2c1-c1ccc(Cl)cc1C2, the IC50 was 70.2 nM (W2; 48 h; drug-resistant strain, blood stage).
C[C@@H]1CC[C@H]2[C@@H](C)C(=O)O[C@@H]3O[C@@]4(C)CC[C@@H]1[C@]32OO4 has an IC50 of 76 nM (DD2; drug-resistant strain, blood stage).
The IC50 of C[N+]1=C2C=C(NCCc3ccc(O)cc3)C(=O)c3[nH]cc(c32)CC1 is reported as 28.3 nM (DD2; blood stage).
CCCCCNC[C@H](O)c1cc(Cl)cc2c1-c1ccc(Cl)cc1C2 has an IC50 of 3.7 nM (W2; 48 h; drug-resistant strain, blood stage).
Cc1cc(Nc2ccc(S(F)(F)(F)(F)F)cc2)n2nc(C(C)(F)F)nc2n1 has an EC50 of 8.5 nM (DD2; blood stage).
For C[N+]1=C2C=C(N/C=C/c3ccc(O)cc3)C(=O)c3[nH]cc(c32)CC1, the IC50 was 498 nM (DD2; blood stage).
With O[C@@H](CNCCCC(F)(F)F)c1cc(Cl)cc2c1-c1ccc(Cl)cc1C2 the IC50 was 3.8 nM (W2; 48 h; drug-resistant strain, blood stage).
With O=C1C(NCCc2c[nH]c3ccccc23)=CC2=NCCc3c[nH]c1c32 the IC50 was 160 nM (3D7; blood stage).
For CCCCCCCNC[C@@H](O)c1cc(Cl)cc2c1-c1ccc(Cl)cc1C2, the IC50 was 4.7 nM (W2; 48 h; drug-resistant strain, blood stage).
